Measured values gathered from unrelated publications.
Target: Dual specificity testis-specific protein kinase 1 (TESK1, Homo sapiens, UniProt Q15569)

Cc1c[nH]c2nccc(Oc3c(F)cc(Nc4cc(Cl)nc(N)n4)cc3F)c12 — remaining binding (cell-free assay, competition with immobilised ligand; 0.1 µM): 100%
O=C(NCC1CCOCC1)c1n[nH]cc1NC(=O)c1c(F)cccc1F — remaining binding (binding, competition with immobilised ligand; 1 µM): 100%
COc1ccc2c(c1)O[C@@H](c1ccc(OC)c(OC)c1)C[C@H]2NC(=O)C1(c2ccc3c(c2)OC(F)(F)O3)CC1 — remaining binding (cell-free assay, competition with immobilised ligand; 1 µM): 96%
C=CC(=O)N1CCC(C(=O)NCC(=O)N2CCN(c3nc(-c4cnc(N)nc4C(F)F)nc(N4CCOCC4)n3)CC2)CC1 — remaining binding (binding, competition with immobilised ligand; 1 µM): 100%
Nc1ncc2c(n1)-c1c([nH]c3ccc(C#CC4CC4)cc13)CCCC2 — remaining binding (binding, competition with immobilised ligand; 1 µM): 100%
CO[C@H]1CC[C@H](CNc2ccc(S(=O)(=O)NC(=O)c3ccc(N4CCN(CC5=C(c6ccc(Cl)cc6)CC(C)(C)CC5)CC4)cc3Oc3cnc4[nH]ccc4c3)cc2[N+](=O)[O-])CC1 — remaining binding (cell-free assay, competition with immobilised ligand; 1 µM): 100%
c1cncc(-c2cccc(Nc3nccc(NC4CCCCC4)n3)c2)c1 — remaining binding (binding, competition with immobilised ligand; 10 µM): 77%
CNC(=O)[C@@H]1CC[C@@H](n2c(-c3ccc4cnccc4c3)nc3ccc(C(=O)NCc4cccc(C(N)=O)c4)cc32)C1 — remaining binding (binding, competition with immobilised ligand; 1 µM): 100%
CC1CCCN1c1nccc(-c2cnn3ncccc23)n1 (stereo not drawn) — remaining binding (binding; 1 µM): 99%
NS(=O)(=O)c1cc(NC(=O)Cc2ccccc2)ccc1Oc1cccc(Cl)c1 — remaining binding (cell-free assay, competition with immobilised ligand; 1 µM): 100%
O=C(NCCCN1CCOCC1)c1ccc(Nc2nccc(-c3cc4ccccc4s3)n2)cc1 — remaining binding (binding, competition with immobilised ligand; 1 µM): 77%
CN(C)c1nccc(-c2cnn3ncccc23)n1 — remaining binding (binding; 1 µM): 100%
O=C(NCCCN1CCOCC1)c1ccc(Nc2ncc(Cl)c(-c3ccc(Cl)s3)n2)cc1 — remaining binding (binding, competition with immobilised ligand; 1 µM): 100%
CN(CCCC(F)(F)F)c1nccc(-c2cnn3ncccc23)n1 — remaining binding (binding; 1 µM): 67%
CCN1CCN(Cc2ccc(C(=O)Nc3ccc(C)c(Oc4ccc5c(c4)CC(=O)N5)c3)cc2C(F)(F)F)CC1 — remaining binding (binding, competition with immobilised ligand; 1 µM): 100%
C[C@@H]1CCN(c2nccc(-c3cnn4ncccc34)n2)C1 — remaining binding (binding; 1 µM): 91%
C[C@H](NC(=O)c1cnc2n1[C@](C)(Cc1ccc(C#N)cc1)C(=O)N2c1cc(Cl)c(F)c(Cl)c1)C(=O)NC1(c2ccccn2)CC1 — remaining binding (cell-free assay, competition with immobilised ligand; 1 µM): 100%
N[C@H]1CCN(c2nccc(-c3cnn4ncccc34)n2)C1 — remaining binding (binding; 1 µM): 86%
Nc1cnc(N2CCc3cc(S(=O)(=O)Nc4c(F)cc(Cl)cc4F)cc(N4CCCC4=O)c32)nc1 — remaining binding (cell-free assay, competition with immobilised ligand; 1 µM): 100%
O=C(c1ccc(Nc2nccc(-c3cc4ccccc4s3)n2)cc1)N1CCC(N2CCCC2)CC1 — remaining binding (binding, competition with immobilised ligand; 1 µM): 97%
c1cnn2ncc(-c3ccnc(N4CCC45COC5)n3)c2c1 — remaining binding (binding; 1 µM): 99%
